14 compounds from PubChem BioAssay can be followed below.

Calls of active or inactive are those of the source.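 The calls were made as follows, unless noted: active = inhibition of the reporter signal at or above 50%; inactive = inhibition below 50%.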

Experiment [1] is described as follows: inhibitors of TNFa-induced NFkB p65 translocation, primary screen, imaging, HUVEC, MLSMR starter and 10KST1 sets (AID 438;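 active = inhibition above 20% together with a positive visual image hit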;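 also: compound added about 3h40 before a 20 min TNFalpha stimulation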;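 as to inhibition: signal is the nuclear over cytoplasmic p65 intensity ratio per well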). Particulars: HUVEC TNFa-induced p65 nuclear translocation; cell count: measured here: nuclei count (cytotoxicity indicator), at 2.08 µM; inhibition: at 2 µM, stronger effect = higher value, 0% TNFa-plus-vehicle, 100% no-TNFa wells.
Experiment [2] is described as follows: reduction of polyQ htt aggregates in cells – imaging, exon1htt(103Q)mCFP cells, high-content imaging, primary screen (AID 483;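 active = visual image review flags a hit and inhibition of aggregation exceeds 20%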;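 also: compound exposure lasted 3 days before fixation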;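 as to nuclei count: percent of the per-plate median nuclei count of sample wells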). Particulars: exon1htt(103Q)mCFP cell line, aggregate imaging, at 2 µM; inhibition of aggregation: stronger effect = higher value; nuclei count: measured here: cell count, toxicity.
Experiment [3] can be described thus: endothelial E-selectin expression blockers – imaging, HUVEC, immunofluorescence, MLSMR starter and 10KST1 sets, primary screen (AID 487;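 active = visually confirmed hit in the image check and inhibition above 20%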;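 as to inhibition: signal is fraction of cell area covered by stained E-selectin grains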;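 as to nuclei count: 100% = median nuclei count of all wells on the same plate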). Particulars: HUVEC TNFalpha-induced E-selectin immunofluorescence imaging, at 2 µM; inhibition: stronger effect = higher value; nuclei count: measured here: cell number, toxicity.
In experiment [4] the target is Voltage-gated potassium channel subunit beta-2 (Rattus norvegicus) (UniProt P62483). In words: inhibitors of rat Kvbeta2 reductase activity – biochemical, NADPH fluorescence, primary screen (AID 622;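 active = fluorescence slope higher than the sample average by over 3 SD, cut at about -0.22 in these data, passing the limit was not always enough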;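 also: slope of raw intensity against log time taken from 70 to 1610 s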). Particulars: recombinant KvBeta, 4-cyanobenzaldehyde reduction, at 10 µM, stronger effect = higher value.
Experiment [5] has the same target. Description: enhancers of rat Kvbeta2 NADPH turnover – biochemical, NADPH fluorescence, primary screen (AID 623;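 active = NADPH fluorescence slope more negative than the mean of all samples by about 3 SD, 99.7% confidence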;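 also: fluorescence intensity change per second fitted from 20 to 320 s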). Particulars: Recombinant KvBeta, NADPH fluorescence decrease slope, 10 min; at 10 µM; stronger effect = lower value.
In experiment [6] the target is Muscarinic acetylcholine receptor M4 (Homo sapiens) (UniProt P08173). In words: M4-linked GIRK flux change, two-sided – cell-based, HEK293 M4/GIRK, thallium flux, BTC-AM, M4 allosteric agonist project, primary screen (AID 625;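 active = fluorescence slope after compound addition differing from the mean of all tested samples at 99.7% confidence, mostly higher but some lower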;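 also: thallium influx through GIRK channels coupled to M4 in HEK293 cells with BTC-AM dye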). Particulars: at 10 µM, actives lie on both sides. The gist of the method:
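Material: HEK293 cells with M4 receptor and GIRK channels; Times: cells overnight at 37 °C, BTC-AM loading 1 h, reads 2 min total; Technique: kinetic BTC-AM fluorescence sampled at 1 Hz, 10 s pre-addition baseline; Read-out basis: slope over 15–24 s of trace normalized to starting intensity; Controls: carbachol positive, DMSO negative.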

Experiment [7] in a line: blockers of RIG-like receptor reporter activation – cell-based, Sendai virus stimulus, luciferase, 10K MLSCN set, TLR/RLR signaling modifier project, primary screen (AID 602276;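 active = inhibition at or above 50% at 10 µM; inactive = inhibition below 50%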;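 also: firefly luciferase from ISG56 promoter only with Renilla not read in this screen; 0% = Sendai virus plus DMSO and 100% = medium plus DMSO without virus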). Particulars: HEK293 RL24 IRF3 luciferase reporter, at 10 µM, stronger effect = higher value.
Experiment [8] is described as follows: TLR3 IRF3 reporter activation blockers – cell-based, poly I:C stimulus, luciferase, 10K MLSCN set, primary screen (AID 602277). Particulars: HEK293-TLR3 RL24 IRF3 luciferase reporter, at 10 µM, stronger effect = higher value.

Chain of Voltage-gated potassium channel subunit beta-2 (Rattus norvegicus) (P62483 whole entry, looked up): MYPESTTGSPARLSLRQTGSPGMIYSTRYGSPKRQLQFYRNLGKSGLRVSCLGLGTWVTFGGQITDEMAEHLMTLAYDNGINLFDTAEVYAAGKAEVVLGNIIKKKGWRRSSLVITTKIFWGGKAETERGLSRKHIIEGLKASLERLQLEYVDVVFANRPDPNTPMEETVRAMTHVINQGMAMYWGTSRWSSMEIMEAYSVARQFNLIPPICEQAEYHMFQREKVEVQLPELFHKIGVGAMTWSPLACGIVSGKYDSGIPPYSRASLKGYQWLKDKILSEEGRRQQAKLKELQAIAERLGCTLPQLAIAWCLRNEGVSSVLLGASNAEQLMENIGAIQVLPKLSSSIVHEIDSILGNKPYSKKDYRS
Chain of Muscarinic acetylcholine receptor M4 (Homo sapiens) (P08173 whole entry, looked up): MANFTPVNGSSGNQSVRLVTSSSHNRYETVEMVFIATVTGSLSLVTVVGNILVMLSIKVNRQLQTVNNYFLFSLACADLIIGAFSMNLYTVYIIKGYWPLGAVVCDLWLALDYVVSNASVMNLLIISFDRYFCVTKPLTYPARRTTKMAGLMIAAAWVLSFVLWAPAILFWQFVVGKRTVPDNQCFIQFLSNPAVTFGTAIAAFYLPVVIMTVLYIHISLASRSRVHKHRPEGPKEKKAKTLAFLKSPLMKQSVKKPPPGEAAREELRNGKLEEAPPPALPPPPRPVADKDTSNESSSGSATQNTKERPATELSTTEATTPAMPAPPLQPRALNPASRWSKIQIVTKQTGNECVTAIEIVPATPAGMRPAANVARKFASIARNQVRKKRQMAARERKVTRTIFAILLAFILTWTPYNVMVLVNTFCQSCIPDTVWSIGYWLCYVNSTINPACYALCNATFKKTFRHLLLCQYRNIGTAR

Take `CN1CCN(CC(=O)Nc2ccc(Cl)cc2Cl)CC1`: the cell count in experiment [1] was 445. Further, the inhibition is -3.5% (inactive) in experiment [1], 66.8% (inactive) in experiment [3], 11% (inactive) in experiment [7] and 14.7% (inactive) in experiment [8]. Also, the inhibition of aggregation in experiment [2] was 0% (inactive). The nuclei count in experiment [2] came to 103%; in experiment [3], 78.8%. Further, the fluorescence slope in experiment [4] is -0.619 (inactive); in experiment [6] it was 0.00642 (inactive). The NADPH fluorescence slope in experiment [5] is 7.6e-06 (inactive).

`CCSc1nnc(NC(=O)c2nn(C(C)C)c(=O)c3ccccc23)s1`: in experiment [1], the cell count came out at 221. Also, the inhibition was 3.9% (inactive) in experiment [1], 31.6% (inactive) in experiment [3], 9.39% (inactive) in experiment [7] and 11.7% (inactive) in experiment [8]. Also, the inhibition of aggregation in experiment [2] was 15.4% (inactive). The nuclei count is 71.5% in experiment [2] and 94% in experiment [3]. Moreover, the fluorescence slope in experiment [4] is -0.408 (inactive); in experiment [6], 0.00464 (inactive). The NADPH fluorescence slope in experiment [5] was -0.000337 (inactive).

Consider `CN(C)S(=O)(=O)c1ccc(S(=O)(=O)Nc2ccc3c(c2)oc2ccccc23)cc1`, for which the cell count in experiment [1] came out at 414. Also, the inhibition is -7.9% (inactive) in experiment [1], 4.6% (inactive) in experiment [3], -8.93% (inactive) in experiment [7] and -1.94% (inactive) in experiment [8]. For the same compound, in experiment [2], the inhibition of aggregation was -3.8% (inactive). The nuclei count in experiment [2] was determined as 107%; in experiment [3], 92%. Also, the fluorescence slope in experiment [4] was -0.54 (inactive); in experiment [6], 0.00569 (inactive). Moreover, the NADPH fluorescence slope in experiment [5] is -5.2e-05 (inactive).

Regarding `CSc1nnc(-c2cnccn2)n1C`, the cell count in experiment [1] was 679. The inhibition in experiment [1] is -15.7% (inactive); in experiment [3], -73.6% (inactive); in experiment [7] it was 22.1% (inactive); in experiment [8], 25.7% (inactive). In experiment [2], the inhibition of aggregation is -6.5% (inactive). Moreover, the nuclei count is 121% in experiment [2] and 109% in experiment [3]. Also, the fluorescence slope in experiment [4] is -0.603 (inactive); in experiment [6], 0.00641 (inactive). In experiment [5], the NADPH fluorescence slope is -3.8e-06 (inactive).

Take `O=C1CCC(=O)N1OCCCCOc1ccccc1`: the cell count in experiment [1] amounted to 692. Besides, the inhibition is 3.7% (inactive) in experiment [1], 7.8% (inactive) in experiment [3], 15.8% (inactive) in experiment [7] and 18% (inactive) in experiment [8]. In experiment [2], the inhibition of aggregation is -1.2% (inactive). The nuclei count in experiment [2] was 105%; in experiment [3], 106%. Further, the fluorescence slope is -0.421 (inactive) in experiment [4] and 0.00701 (inactive) in experiment [6]. For the same compound, the NADPH fluorescence slope in experiment [5] was 3.2e-05 (inactive).

As for `Cc1ccc(-n2c(=O)c3sccc3n(CC(=O)NCc3ccco3)c2=O)cc1`, in experiment [1], the cell count came out at 488. The inhibition is 0.3% (inactive) in experiment [1], -9.8% (inactive) in experiment [3], 6.07% (inactive) in experiment [7] and 12.8% (inactive) in experiment [8]. For the same compound, in experiment [2], the inhibition of aggregation is 21.9% (inactive). Besides, the nuclei count worked out at 103% in experiment [2] and 108% in experiment [3]. Besides, the fluorescence slope in experiment [4] is -0.579 (inactive); in experiment [6] it was 0.0056 (inactive). Also, the NADPH fluorescence slope in experiment [5] is -3.1e-05 (inactive).

In the case of `CC1(C)CC(=O)c2cc(OCC(=O)N3CCN(c4ccccc4F)CC3)ccc2O1`, the cell count in experiment [1] came to 550. Further, the inhibition in experiment [1] is -19.1% (inactive); in experiment [3], -101% (inactive); in experiment [7], 19.9% (inactive); in experiment [8], 0.776% (inactive). The inhibition of aggregation in experiment [2] was -3.9% (inactive). In addition, the nuclei count came to 94.6% in experiment [2] and 118% in experiment [3]. Further, the figures for the fluorescence slope in experiment [4] and in experiment [6] were -0.288 (inactive) and 0.00419 (inactive), respectively. In experiment [5], the NADPH fluorescence slope was -5.4e-06 (inactive).

In the case of `Cc1nnc(SCCn2c(N3CC(C)CC(C)C3)nc3c2c(=O)n(C)c(=O)n3C)s1` (centres undefined), in experiment [1], the cell count was 207. In addition, the inhibition in experiment [1] is 3.4% (inactive); in experiment [3], 60.7% (active); in experiment [7], 15.7% (inactive); in experiment [8] it was 21.2% (inactive). Besides, the inhibition of aggregation in experiment [2] is 10.1% (inactive). The nuclei count in experiment [2] stood at 84.9%; in experiment [3] it was 81.2%. Further, the fluorescence slope in experiment [4] is -0.598 (inactive); in experiment [6] it was 0.00478 (inactive). Further, the NADPH fluorescence slope in experiment [5] was -2.7e-05 (inactive).

On to `CCCCOC(=O)CSc1nc2c(cc1C#N)C(=O)CC(C)(C)C2`, for which the cell count in experiment [1] was 531. Moreover, the inhibition is 6.7% (inactive) in experiment [1], 37.8% (inactive) in experiment [3], -23.7% (inactive) in experiment [7] and -55.1% (inactive) in experiment [8]. Also, the inhibition of aggregation in experiment [2] was -21.3% (inactive). For the same compound, the nuclei count in experiment [2] was 98.4%; in experiment [3], 96.9%. Further, the fluorescence slope is -0.447 (inactive) in experiment [4] and 0.00537 (inactive) in experiment [6]. The NADPH fluorescence slope in experiment [5] was -0.000295 (inactive).

As for `C=CCC(Nc1ccco1)c1ccccc1` (centres undefined), the cell count in experiment [1] is 393. The inhibition is 2.5% (inactive) in experiment [1], -17.9% (inactive) in experiment [3], 19% (inactive) in experiment [7] and 19.6% (inactive) in experiment [8]. Moreover, the inhibition of aggregation in experiment [2] is 3.4% (inactive). The nuclei count turned out to be 112% in experiment [2] and 114% in experiment [3]. For the same compound, the fluorescence slope in experiment [4] is -0.498 (inactive); in experiment [6], 0.00454 (inactive). Besides, the NADPH fluorescence slope in experiment [5] was -2.9e-05 (inactive).

Regarding `COC(=O)c1oc2ccc(OC)cc2c1N`, in experiment [1], the cell count was 669. Moreover, the inhibition was 5.5% (inactive) in experiment [1], -4.2% (inactive) in experiment [3], -31.8% (inactive) in experiment [7] and -55% (inactive) in experiment [8]. Moreover, the inhibition of aggregation in experiment [2] is 18.1% (inactive). Besides, the nuclei count worked out at 85.1% in experiment [2] and 101% in experiment [3]. For the same compound, the fluorescence slope in experiment [4] is -0.523 (inactive); in experiment [6], 0.00575 (inactive). The NADPH fluorescence slope in experiment [5] is 5.1e-06 (inactive).

In the case of `COc1ccccc1C1c2c(oc3ccc(Cl)cc3c2=O)C(=O)N1c1cc(C)on1` (centres undefined), in experiment [1], the cell count came to 345. For the same compound, the inhibition was -5% (inactive) in experiment [1], -13.8% (inactive) in experiment [3], 24.8% (inactive) in experiment [7] and 16.8% (inactive) in experiment [8]. Also, in experiment [2], the inhibition of aggregation is 2.2% (inactive). The nuclei count stood at 103% in experiment [2] and 112% in experiment [3]. The fluorescence slope is -0.555 (inactive) in experiment [4] and 0.0044 (inactive) in experiment [6]. Besides, in experiment [5], the NADPH fluorescence slope was 2.1e-05 (inactive).

For the compound `O=C(Nc1ccc2c(c1)OCO2)c1ccc(Br)c(S(=O)(=O)N2CCCC2)c1`, the cell count in experiment [1] was 660. For the same compound, the inhibition in experiment [1] was -5.2% (inactive); in experiment [3] it was -99.5% (inactive); in experiment [7], -20.9% (inactive); in experiment [8], -15.4% (inactive). The inhibition of aggregation in experiment [2] was -2% (inactive). The values for the nuclei count in experiment [2] and in experiment [3] were 103% and 90.4%, respectively. Further, the fluorescence slope in experiment [4] was -0.505 (inactive); in experiment [6], 0.0042 (inactive). The NADPH fluorescence slope in experiment [5] is -6.5e-05 (inactive).

Turning to `COc1ccc(OC)c(NC(=O)Cc2coc3ccc(C)cc23)c1`, the cell count in experiment [1] worked out at 451. The inhibition in experiment [1] is 3.5% (inactive); in experiment [3] it was 46.7% (inactive); in experiment [7], 13.3% (inactive); in experiment [8], 16.6% (inactive). Besides, the inhibition of aggregation in experiment [2] is 3.9% (inactive). For the same compound, the nuclei count in experiment [2] came out at 97.1%; in experiment [3], 90.5%. For the same compound, the fluorescence slope in experiment [4] is -0.468 (inactive); in experiment [6], 0.0049 (inactive). Besides, the NADPH fluorescence slope in experiment [5] was -3.1e-05 (inactive).
